From PubChem BioAssay AID493091 (Sanford-Burnham Center for Chemical Genomics, 2011) come the findings set out here.

Molecules are shown by their SMILES. Screen size: about 340,000 compounds; about 3,000 (0.88%) were called active. This excerpt belongs to a sample that is enriched for actives. Unmarked numbers belong to inactive results.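 How the source made its calls: active means inhibition above about 50% at 20 µM (limit read from the data); inactive means the rest.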

In this assay the target is Carboxy-terminal domain RNA polymerase II polypeptide A small phosphatase 1 (Homo sapiens) (UniProt Q9GZU7). Description: inhibition of human SCP1 dephosphorylation activity – biochemical, colorimetric, uHTS, primary screen (AID 493091).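 Further: plate controls were DMSO wells with enzyme for no effect and wells lacking enzyme for full effect.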 As to conditions: Recombinant Scp1, phosphopeptide, malachite green phosphate absorbance; at 20 µM; stronger effect = higher value. In outline: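 System: truncated SCP-1 phosphatase (76-261aa); medium: Tris acetate buffer pH 5.5 with MgCl2 and Tween-20; incubation: 45 min room-temperature reaction, 5 min colour, 30 min stabiliser; compound: single 20 µM dose, 1% DMSO; reagent: Phosphorylated 17-residue peptide substrate; read-out: % inhibition at 20 µM; technique: colorimetric free-phosphate detection, absorbance 630 nm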
Chain of Carboxy-terminal domain RNA polymerase II polypeptide A small phosphatase 1 (Homo sapiens) (Q9GZU7 76-261 limits assumed): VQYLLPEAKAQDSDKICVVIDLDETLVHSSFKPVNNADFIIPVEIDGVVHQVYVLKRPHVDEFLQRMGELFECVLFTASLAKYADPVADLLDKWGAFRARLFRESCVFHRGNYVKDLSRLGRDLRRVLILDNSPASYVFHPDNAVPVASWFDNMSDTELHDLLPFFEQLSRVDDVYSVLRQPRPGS
For the compound `NC(=O)c1nsc(C(=O)N(CCCN2CCOCC2)C(C(=O)NC2CCCCC2)c2ccc(Cl)cc2)c1N` (stereo not drawn), the inhibition was -5.84%.

For `CC1=CC(C)(C)N(C(=O)CSc2nnc(-c3ccccc3)o2)c2ccc(C)cc21`, the inhibition was -2.74%.

Turning to `N#C/C=C/N1CCN(Cc2ccc3c(c2)OCO3)CC1`, the inhibition is -12.3%.

Take `C=CC1=C(C(=O)O)N2C(=O)[C@@H](NC(=O)/C(=N/OCC(=O)O)c3csc(N)n3)[C@H]2SC1`: the inhibition is 65.5% (active).

For the compound `CC(=O)Nc1ccc(N2C(=O)CCC2=O)cc1C`, the inhibition is 75.8% (active).

With `CCN(C(=O)COc1ccc(C(=O)c2ccccc2)cc1)c1ccccc1`, the inhibition is -3.83%.

With `Cc1nc2cc(NC(=O)CSc3nc4c(C)cccc4cc3C#N)ccc2s1`, the inhibition is 20.8%.

In the case of `COC(=O)C[n+]1cccc2ccccc21`, the inhibition was 105% (active).

For the compound `CC(=O)N1CCN(C(=O)c2cc(-c3ccc(C)o3)nc3ccccc23)CC1`, the inhibition was -8.9%.

On to `N/C(=N\OC(=O)c1ccc2c(c1)OCO2)c1ccc(Br)cc1`, for which the inhibition is -3.74%.

Regarding `Cc1ccc(OCCNC(=O)c2cccc(S(=O)(=O)N3CCN(Cc4ccccc4)CC3)c2)cc1`, the inhibition is -10.4%.

As for `C#CCOCCOCCOCCNc1nc(N2CCN(C(=O)C([C@@H](C)O)n3cc([C@@H](N)CCCCN)nn3)CC2)nc(N2CCN(C(=O)[C@H](CCCCN)n3cc(CN)nn3)CC2)n1` (stereo partly drawn), the inhibition is -0.3%.

Take `O=C(COc1ccccc1)Nc1ccc(N2CCN(C(=O)c3cccs3)CC2)cc1`: the inhibition was -5.15%.

Regarding `COc1cc(C2C3=C(CCCC3=O)OC3=C2C(=O)CCC3)ccc1OCC(=O)Nc1ccccc1`, the inhibition was 4.63%.

Consider `COc1ccc(Cl)cc1NC(=O)CCS(=O)(=O)c1ccc(Br)cc1`, for which the inhibition was 94.5% (active).

As for `Cc1c(NC(=O)C(C)OC(=O)c2c3c(nc4ccccc24)CCC(C)C3)c(=O)n(-c2ccccc2)n1C` (stereo not drawn), the inhibition was -2.49%.

On to `CC(C)c1cc(NCc2ccccn2)n2c(nc3ccccc32)c1C#N`, for which the inhibition was -0.31%.

In the case of `C[n+]1ccc(C(=O)NCc2ccccc2)cc1`, the inhibition is 92.7% (active).

As for `O=C(CN1CCN(S(=O)(=O)/C=C/c2ccccc2)CC1)NC(=O)NCc1ccco1`, the inhibition was 52.3% (active).

As for `O=C(O)c1ccn(COc2ccc(Br)cc2)n1`, the inhibition is -2.51%.

In the case of `O=C(CCS(=O)(=O)c1ccc(Br)cc1)NCCc1ccc(Cl)cc1`, the inhibition is 80% (active).

On to `CCOC(=O)CCCCCC(=O)Nc1ccc2c(c1)CC(=O)N([C@@H](C)CO)C[C@H](C)[C@@H](CN(C)Cc1ccccc1)O2`, for which the inhibition is -4.43%.

Regarding `CN(c1ccccc1)S(=O)(=O)c1ccc(Cl)c(C(=O)OCC(=O)N2CCOCC2)c1`, the inhibition was -10.4%.

On to `Cc1ccc(NC(=O)CN2C(=O)NC(C)(c3ccc(Cl)cc3)C2=O)c(Br)c1` (stereo not drawn), for which the inhibition was -3.83%.

Turning to `Cc1nn(-c2cc(Cl)ccc2N)c(=O)c2ccccc12`, the inhibition is 60.1% (active).

As to `Cc1noc(C)c1NC(=O)Nc1ccc2c(c1)C(=O)N([C@H](C)CO)C[C@H](C)[C@@H](CN(C)C(=O)Nc1ccccc1)O2`, the inhibition is 35.8%.

With `CCOC(=O)N1CCN(C(=O)C2CC(c3ccc(F)cc3)=NO2)CC1` (stereo not drawn), the inhibition was -0.41%.

Regarding `O=C(c1cc(S(=O)(=O)N2CCOCC2)ccc1Cl)N1CCOCC1`, the inhibition was -9.49%.

Turning to `CC1CN(S(=O)(=O)c2ccccc2)C(C)CN1S(=O)(=O)c1ccccc1` (stereo not drawn), the inhibition is 15.5%.

Regarding `CC(=O)c1cccc(NC(=O)C2COc3ccccc3O2)c1` (stereo not drawn), the inhibition was -3.69%.

Consider `C=CCn1c(=S)[nH]c2scc(-c3ccco3)c2c1=O`, for which the inhibition is 67.9% (active).

Consider `Cn1cnc([N+](=O)[O-])c1Sc1ccccc1`, for which the inhibition is -15.4%.

On to `COc1cccc(/C=N/NC(=O)c2[nH]nc3c2CCc2ccccc2-3)c1O`, for which the inhibition is 89% (active).

`COc1ccc(N2CCN(C(=O)CSc3nnc4ncccn34)CC2)cc1`: the inhibition was -6.4%.

With `Cn1nc(C(C)(C)C)c([N+](=O)[O-])c1C(N)=O`, the inhibition was -0.65%.

`O=C(OCC(=O)N1CCN(C(=O)c2ccco2)CC1)c1ccc(Cl)c(Cl)c1`: the inhibition was -3.89%.

With `CN(C)[C@@H]1C(=O)C(C(N)=O)=C(O)[C@@]2(O)C(=O)C3=C(O)c4c(O)ccc(Cl)c4[C@@H](O)[C@H]3C[C@@H]12`, the inhibition is -6.29%.

On to `CCn1ncc(C2=NOC(C(=O)Nc3ccccc3C(=O)OC)C2)c1C` (stereo not drawn), for which the inhibition is -6.5%.

As for `COc1ccc(C(=O)COC(=O)CNC(=O)c2cccs2)cc1Br`, the inhibition is -0.77%.

Regarding `COc1ccccc1OCCNC(=O)C(CCSC)NC(=O)COc1ccccc1` (stereo not drawn), the inhibition is -8.06%.

As for `CCOc1ccc(NC(=O)C2CC(=O)N=C(N)S2)cc1` (stereo not drawn), the inhibition was -10.8%.

`O=C(N/N=C/c1ccc2c(c1)OCO2)C(=O)N1CCCC1`: the inhibition was -6.72%.

`CCc1ccc(NC(=O)CS(=O)CC(=O)NCCCc2ccccc2)cc1` (stereo not drawn): the inhibition was 93.4% (active).

As for `CC(C)CCN1CCN=C1N(C)C`, the inhibition is 0.8%.

Take `O=C1N/C(=C/c2cccn2-c2ccccc2)C(=O)N1c1cccc(Cl)c1`: the inhibition is -4.36%.

As for `O=C(O)COCC(=O)NCc1csc2ccc(Cl)cc12`, the inhibition is 11.2%.

Consider `O=C(Nc1nnc(SCc2ccccc2Cl)s1)c1cccc([N+](=O)[O-])c1`, for which the inhibition was -14%.

`O=C(NCCCNCc1ccccc1)c1ccc(/C=N/O)nc1`: the inhibition is -4.62%.

As to `CC(C)CNC(=O)COC(=O)/C=C/c1ccco1`, the inhibition was 22.6%.

For `Nc1ccc2c(c1)C(=Cc1cccnc1)c1ccccc1-2`, the inhibition was -0.04%.

As to `O=C(COc1ccc(/C=N/NC(=O)c2ccc(O)cc2)cc1)Nc1ccc([N+](=O)[O-])cc1`, the inhibition is -4.15%.

For `Cc1ccc(S(=O)(=O)Nc2nc(C)cc(-n3nc(C)cc3C)n2)cc1`, the inhibition is 84.1% (active).

For the compound `C=CCn1cnc2scc(-c3ccccc3)c2c1=O`, the inhibition is -18.1%.

As to `O=C(c1cc2c(s1)CCC2)N1CCN(c2ccccc2)CC1`, the inhibition was 51.2% (active).

On to `CCn1ncc(CNC(=O)C2(C)CC2(Br)Br)c1C` (stereo not drawn), for which the inhibition was -6.32%.

Consider `COc1cc2c(cc1OC)C1C(=O)c3cc(OS(C)(=O)=O)c(OC)cc3C1N(C)C2=O` (stereo not drawn), for which the inhibition was 7.12%.

Consider `O=C(Cc1ccc(Br)cc1)NCCc1ccccc1`, for which the inhibition is -9.76%.

Regarding `Cc1nn(Cc2ccccc2)c(C)c1C(=O)NCCN1C(=O)S/C(=C\c2ccc(F)cc2)C1=O`, the inhibition was -5.22%.
